According to PMC5766731 (Clinical Pharmacokinetics, 2017):

Tests used:
[1] = rats, 1-month toxicity study; cited from earlier work
[2] = Part II multiple ascending-dose pharmacokinetics; assay type: in vivo, human; conditions: for t max / AUCt / AUC∞ / Accumulation Index / C max / CL / V z/F_obs / t ½ / λz: part II, N 6; for t max: mean (range) per footnote; for AUCt / AUC∞ / Accumulation Index / C max / CL / V z/F_obs / t ½ / λz: mean ± SD
In short: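 Four panels of eight (six drug, two placebo) were dosed orally, fasted, with 100, 150, 200 or 300 mg on Days 1, 3 and 5. Blood was taken pre-dose and at 0.5–36 h after the Day 1 and Day 5 doses, pre-dose and 12, 24 and 36 h after Day 3, and 48 and 72 h after Day 5. Diluted-blood LC-MS/MS (LLOQ 2 ng/mL). Accumulation index was derived.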

[3] = 100 mg oral on Days 1, 3, 5, Day 1
[4] = 100 mg oral on Days 1, 3, 5, Day 5
[5] = 150 mg oral on Days 1, 3, 5, Day 1
[6] = 150 mg oral on Days 1, 3, 5, Day 5
[7] = 200 mg oral on Days 1, 3, 5, Day 1
[8] = 200 mg oral on Days 1, 3, 5, Day 5

In the case of O=C(O)CNC(=O)c1c(O)c2ccccc2n(OCC2CC2)c1=O [ZYAN1], the “maximum tolerated dose (MTD)” value [1] is listed as 60 mg/kg, the “median t max, range” value ([2]; 100, 150, 200, 300 mg, first or fifth day of dosing) is listed as 1.5 to 3.0 h and the “accumulation of the drug” value ([2]; after first and third dose of 100, 150, 200, 300 mg, alternate-day dosing) is listed as “no accumulation of the drug was observed”. For the same compound, the “mean terminal t ½” value ([2]; in vivo) was “approximately 10 h”, the t max [2, 3] was 2.00 (1.00–3.00) h and the AUCt [2, 3] was 36,885.130 ± 11,488.927 h·ng/mL. For the same compound, the “AUC∞” value [2, 3] was 38,817.512 ± 13,184.682 h·ng/mL, the “Accumulation Index” value [2, 3] was 1.027 ± 0.018 and the C max [2, 3] was 6549.000 ± 1567.979 ng/mL. For the same compound, the CL [2, 3] was 2834.521 ± 775.188 mL/h, the V z/F_obs [2, 3] was 34,916.562 ± 8463.050 mL and the “t ½” value [2, 3] was 8.811 ± 1.869 h. For the same compound, the λz [2, 3] was 0.082 ± 0.020 h⁻¹, the t max [2, 4] was 2.00 (1.50–2.50) h and the AUCt [2, 4] was 39,690.467 ± 11,051.227 h·ng/mL. For the same compound, the “AUC∞” value [2, 4] was 40,102.984 ± 11,276.275 h·ng/mL, the “Accumulation Index” value [2, 4] was 1.106 ± 0.128 and the C max [2, 4] was 6566.667 ± 1525.703 ng/mL. For the same compound, the CL [2, 4] was 2744.020 ± 798.472 mL/h, the V z/F_obs [2, 4] was 47,571.130 ± 18,996.205 mL and the “t ½” value [2, 4] was 12.968 ± 6.654 h. For the same compound, the λz [2, 4] was 0.065 ± 0.029 h⁻¹, the t max [2, 5] was 1.50 (1.00–3.50) h and the AUCt [2, 5] was 59,780.215 ± 8539.865 h·ng/mL. For the same compound, the “AUC∞” value [2, 5] was 62,811.249 ± 10,222.543 h·ng/mL, the “Accumulation Index” value [2, 5] was 1.025 ± 0.026 and the C max [2, 5] was 8185.667 ± 1215.600 ng/mL. The CL [2, 5] was 2487.695 ± 399.669 mL/h, the V z/F_obs [2, 5] was 29,315.063 ± 6213.656 mL and the “t ½” value [2, 5] was 8.390 ± 2.431 h. For the same compound, the λz [2, 5] was 0.088 ± 0.025 h⁻¹, the t max [2, 6] was 1.75 (0.50–3.00) h and the AUCt [2, 6] was 65,307.036 ± 9629.912 h·ng/mL. For the same compound, the “AUC∞” value [2, 6] was 65,706.064 ± 9748.640 h·ng/mL, the “Accumulation Index” value [2, 6] was 1.043 ± 0.026 and the C max [2, 6] was 8657.000 ± 1190.575 ng/mL. For the same compound, the CL [2, 6] was 2398.514 ± 378.402 mL/h, the V z/F_obs [2, 6] was 34,943.264 ± 6986.821 mL and the “t ½” value [2, 6] was 10.205 ± 2.013 h. For the same compound, the λz [2, 6] was 0.070 ± 0.015 h⁻¹, the t max [2, 7] was 2.00 (1.50–3.50) h and the AUCt [2, 7] was 85,040.673 ± 12,019.503 h·ng/mL. For the same compound, the “AUC∞” value [2, 7] was 88,180.063 ± 13,633.711 h·ng/mL, the “Accumulation Index” value [2, 7] was 1.017 ± 0.019 and the C max [2, 7] was 13,203.333 ± 2762.033 ng/mL. For the same compound, the CL [2, 7] was 2344.752 ± 361.388 mL/h, the V z/F_obs [2, 7] was 25,167.492 ± 5973.588 mL and the “t ½” value [2, 7] was 7.573 ± 2.103 h. For the same compound, the λz [2, 7] was 0.097 ± 0.024 h⁻¹, the t max [2, 8] was 1.75 (0.50–2.50) h and the AUCt [2, 8] was 77,994.986 ± 21,218.895 h·ng/mL. For the same compound, the “AUC∞” value [2, 8] was 78,368.940 ± 21,616.249 h·ng/mL, the “Accumulation Index” value [2, 8] was 1.033 ± 0.018 and the C max [2, 8] was 12,388.333 ± 1607.376 ng/mL. The CL [2, 8] was 2758.333 ± 677.108 mL/h, the V z/F_obs [2, 8] was 36,889.057 ± 5339.335 mL and the “t ½” value [2, 8] was 9.534 ± 1.467 h. For the same compound, the λz [2, 8] was 0.074 ± 0.012 h⁻¹ and the t max ([2]; 300 mg oral on Days 1, 3, 5, Day 1) was 3.00 (1.50–3.500) h.
